# Source: ChEMBL document CHEMBL4330087, “Synthesis, antimicrobial activity, attenuation of aminoglycoside resistance in MRSA, and ribosomal A-site binding of pyrene-neomycin conjugates” (Eur J Med Chem, 2019)
# The source made the active and inactive calls. No cut-off for these calls is given here.
# How the values were obtained:
# [1] = test system: Ribosomal RNA A-site; assay: Binding affinity to rRNA-A site in human MDA-MB-231 cells assessed as inhibition of protein translation; assay type: cell-based
# [2] = test system: Ribosomal RNA A-site; assay: Displacement of F-NEO from Escherichia coli rRNA-A site after 10 to 20 mins by fluorescence assay relative to NEO; assay type: nucleic-acid assay; parameters: concentration or dose not given beside the values
# Method in brief: (§1)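 100 nM F-NEO:A-site complex in 10 mM HEPES, 50 mM NaCl, 0.04 mM EDTA, pH 7.0, mixed with ligand and incubated 10-20 min at room temperature. Fluorescence read at ex 485/em 525 nm, in duplicate. Percent binding was computed from the intensities of ligand-treated complex, complex without ligand, and complex with neomycin.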
# [3] = test system: Ribosomal RNA A-site; assay: Displacement of F-NEO from human cytosolic rRNA-A site after 10 to 20 mins by fluorescence assay relative to NEO; assay type: nucleic-acid assay; parameters: concentration or dose not given beside the values; method in brief: as §1
# [4] = test system: Ribosomal RNA A-site; assay: Displacement of F-NEO from human mitochondrial rRNA-A site after 10 to 20 mins by fluorescence assay relative to NEO; assay type: nucleic-acid assay; parameters: concentration or dose not given beside the values; method in brief: as §1
# [5] = organism: Homo sapiens; assay: Displacement of F-NEO from human mitochondrial rRNA-A site C1410U mutant after 10 to 20 mins by fluorescence assay relative to NEO; parameters: concentration or dose not given beside the values; method in brief: as §1
# [6] = organism: Homo sapiens; assay: Displacement of F-NEO from human mitochondrial rRNA-A site A1490G mutant after 10 to 20 mins by fluorescence assay relative to NEO; method in brief: as §1
# [7] = test system: Ribosomal RNA A-site; assay: Displacement of F-NEO from Escherichia coli rRNA-A site after 10 to 20 mins by fluorescence assay; assay type: nucleic-acid assay
# Method in brief: (§2)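 A 100 nM F-NEO:A-site RNA complex in 10 mM HEPES, 50 mM NaCl, 0.04 mM EDTA, pH 7.0 was titrated with 2-fold dilutions of ligand from 20 to 0.009 μM, or from 60 or 40 μM for weaker ligands. Incubated 10-20 min at room temperature, fluorescence read at ex 485/em 525 nm. IC50 from dose-response curve fit.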
# [8] = target: Ribosomal RNA A-site; assay: Displacement of F-NEO from human cytosolic rRNA-A site after 10 to 20 mins by fluorescence assay; assay type: nucleic-acid assay; method in brief: as §2
# [9] = target: Ribosomal RNA A-site; assay: Displacement of F-NEO from human mitochondrial rRNA-A site after 10 to 20 mins by fluorescence assay; assay type: nucleic-acid assay; method in brief: as §2
# [10] = Displacement of F-NEO from human mitochondrial rRNA-A site C1410U mutant after 10 to 20 mins by fluorescence assay; method in brief: as §2
# [11] = test system: Staphylococcus aureus; assay: Antibacterial activity against NEO-sensitive Staphylococcus aureus 25923 at 6.25 uM after 15 to 20 hrs by CLSI protocol based microdilution assay relative to control; assay type: functional
# Method in brief: (§3)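 Single-concentration screen at 6.25 μM against exponential-phase cultures, in duplicate, with NEO as reference. Enterococcus was grown in BHI broth, M. smegmatis in TS broth with 0.05% Tween 80, and all other strains in TS broth. The 1% DMSO water vehicle was added to broth (background) and culture (growth control). Incubation was 37 °C, humidified, 15-20 h. Result is percent growth inhibition.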
# [12] = test system: Staphylococcus aureus; assay: Antibacterial activity against NEO-sensitive Staphylococcus aureus harboring NorA mutant at 6.25 uM after 15 to 20 hrs by CLSI protocol based microdilution assay relative to control; assay type: functional
# Method in brief: (§4)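 Exponential-phase cultures were exposed to 6.25 μM compound in duplicate with neomycin as reference, at 37 °C in a humidified incubator for 15-20 h. Broth and culture controls received sterile water with 1% DMSO. Percent growth inhibition was calculated against the growth and background controls.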
# [13] = test system: Staphylococcus epidermidis; assay: Antibacterial activity against NEO-sensitive Staphylococcus epidermidis 12384 at 6.25 uM after 15 to 20 hrs by CLSI protocol based microdilution assay relative to control; assay type: functional; method in brief: as §3
# [14] = test system: Staphylococcus aureus; assay: Antibacterial activity against methicillin-resistant Staphylococcus aureus 33591 at 6.25 uM after 15 to 20 hrs by CLSI protocol based microdilution assay relative to control; assay type: functional; method in brief: as §4
# [15] = test system: Staphylococcus aureus; assay: Antibacterial activity against methicillin-resistant Staphylococcus aureus A960649 at 6.25 uM after 15 to 20 hrs by CLSI protocol based microdilution assay relative to control; assay type: functional; method in brief: as §4
# [16] = test system: Staphylococcus aureus; assay: Antibacterial activity against methicillin-resistant Staphylococcus aureus SU-5 at 6.25 uM after 15 to 20 hrs by CLSI protocol based microdilution assay relative to control; assay type: functional; method in brief: as §4
# [17] = test system: Staphylococcus aureus; assay: Antibacterial activity against methicillin-resistant Staphylococcus aureus M0602 at 6.25 uM after 15 to 20 hrs by CLSI protocol based microdilution assay relative to control; assay type: functional; method in brief: as §4
# [18] = test system: Streptococcus pyogenes; assay: Antibacterial activity against NEO-resistant Streptococcus pyogenes C203 at 6.25 uM after 15 to 20 hrs by CLSI protocol based microdilution assay relative to control; assay type: functional; method in brief: as §4
# [19] = test system: Enterococcus faecalis; assay: Antibacterial activity against NEO-intermediate sensitive Enterococcus faecalis ATCC 29212 at 6.25 uM after 15 to 20 hrs by CLSI protocol based microdilution assay relative to control; assay type: functional; method in brief: as §3
# [20] = test system: Enterococcus faecium; assay: Antibacterial activity against NEO-intermediate sensitive Enterococcus faecium BM4105-RF at 6.25 uM after 15 to 20 hrs by CLSI protocol based microdilution assay relative to control; assay type: functional; method in brief: as §3
# [21] = test system: Mycolicibacterium smegmatis; assay: Antibacterial activity against NEO-sensitive Mycobacterium smegmatis at 6.25 uM after 15 to 20 hrs by CLSI protocol based microdilution assay relative to control; assay type: functional; method in brief: as §3
# [22] = test system: Bacillus anthracis; assay: Antibacterial activity against NEO-sensitive Bacillus anthracis BA852 at 6.25 uM after 15 to 20 hrs by CLSI protocol based microdilution assay relative to control; assay type: functional; method in brief: as §4
# [23] = test system: Listeria monocytogenes; assay: Antibacterial activity against NEO-sensitive Listeria monocytogenes ATCC 19115 at 6.25 uM after 15 to 20 hrs by CLSI protocol based microdilution assay relative to control; assay type: functional; method in brief: as §3
# [24] = test system: Escherichia coli; assay: Antibacterial activity against NEO-sensitive Escherichia coli ATCC 25922 at 6.25 uM after 15 to 20 hrs by CLSI protocol based microdilution assay relative to control; assay type: functional; method in brief: as §3
# [25] = test system: Escherichia coli; assay: Antibacterial activity against NEO-sensitive Escherichia coli harboring TolC mutant at 6.25 uM after 15 to 20 hrs by CLSI protocol based microdilution assay relative to control; assay type: functional; method in brief: as §4
# [26] = test system: Escherichia coli; assay: Antibacterial activity against multidrug-resistant Escherichia coli H4H at 6.25 uM after 15 to 20 hrs by CLSI protocol based microdilution assay relative to control; assay type: functional; method in brief: as §4
# [27] = test system: Acinetobacter baumannii; assay: Antibacterial activity against NEO-sensitive Acinetobacter baumannii ATCC 19606 at 6.25 uM after 15 to 20 hrs by CLSI protocol based microdilution assay relative to control; assay type: functional, ATCC 19606 = CIP 70.34 = JCM 6841; method in brief: as §3
# [28] = test system: Pseudomonas aeruginosa; assay: Antibacterial activity against NEO-resistant Pseudomonas aeruginosa 27853 at 6.25 uM after 15 to 20 hrs by CLSI protocol based microdilution assay relative to control; assay type: functional; method in brief: as §4
# [29] = test system: Klebsiella oxytoca; assay: Antibacterial activity against NEO-sensitive Klebsiella oxytoca HM-625 at 6.25 uM after 15 to 20 hrs by CLSI protocol based microdilution assay relative to control; assay type: functional; method in brief: as §3
# [30] = Antibacterial activity against NEO-sensitive Enterobacter cloacae 13047 at 6.25 uM after 15 to 20 hrs by CLSI protocol based microdilution assay relative to control; assay type: functional, Enterobacter cloacae subsp. cloacae, ATCC 13047; method in brief: as §3
# [31] = test system: Staphylococcus aureus; assay: Antibacterial activity against NEO-sensitive Staphylococcus aureus C2 after 15 to 20 hrs by CLSI protocol based microdilution assay; assay type: functional
# Method in brief: (§5)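 CLSI broth microdilution MIC in triplicate on exponential-phase cells, ~3×10^5 cells per mL in cation-adjusted Mueller-Hinton broth. Compound was added from 10× stocks in 10% DMSO as serial 2-fold dilutions, final 50 to 0.78 μM. Plates were incubated at 37 °C, humidified, 15-20 h. Growth was read as absorbance at 595 nm, and percent inhibition was averaged over triplicates.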
# [32] = test system: Staphylococcus aureus; assay: Antibacterial activity against NEO-sensitive Staphylococcus aureus C1 after 15 to 20 hrs by CLSI protocol based microdilution assay; assay type: functional; method in brief: as §5
# [33] = test system: Staphylococcus aureus; assay: Antibacterial activity against NEO-sensitive Staphylococcus aureus NRS77 after 15 to 20 hrs by CLSI protocol based microdilution assay; assay type: functional; method in brief: as §5
# [34] = test system: Staphylococcus aureus; assay: Antibacterial activity against NEO-sensitive Staphylococcus aureus 6538 after 15 to 20 hrs by CLSI protocol based microdilution assay; assay type: functional; method in brief: as §5
# [35] = test system: Klebsiella pneumoniae; assay: Antibacterial activity against Klebsiella pneumoniae NR-151410 at 6.25 uM after 15 to 20 hrs by CLSI protocol based microdilution assay relative to control; assay type: functional; method in brief: as §3
# [36] = Inhibition of Eis (unknown origin)
# [37] = Inhibition of AAC(3)-4 (unknown origin)
# [38] = Inhibition of AAC(6')-1e (unknown origin)
# [39] = Inhibition of AAC(2')-1c (unknown origin)
# [40] = Inhibition of APH(3')-1a (unknown origin)
# [41] = Inhibition of APH(2\")-1a (unknown origin)
compound,measurement,setting,value
CC/C(=C(\c1ccccc1)c1ccc(OCCN(C)C)cc1)c1ccccc1 [TAMOXIFEN],IC50,[1],18.1 µM
NC[C@@H]1O[C@H](O[C@H]2[C@@H](O)[C@H](O[C@@H]3[C@@H](O)[C@H](N)C[C@H](N)[C@H]3O[C@H]3O[C@H](CN)[C@@H](O)[C@H](O)[C@H]3N)O[C@@H]2CNC(=O)CCc2ccc3ccc4cccc5ccc2c3c45)[C@H](N)[C@@H](O)[C@@H]1O,inhibition,[2],33%
same,inhibition,[3],39%
same,inhibition,[4],47%
same,inhibition,[5],65%
same,inhibition,[6],22%
same,IC50,[7],310 nM
same,IC50,[8],447 nM
same,IC50,[9],373 nM
same,IC50,[10],332 nM
same,Activity,[11],15%
same,Activity,[12],inactive
same,Activity,[13],10%
same,Activity,[14],14%
same,Activity,[15],16%
same,Activity,[16],inactive
same,Activity,[17],inactive
same,Activity,[18],inactive
same,Activity,[19],6%
same,Activity,[20],0%
same,Activity,[21],35%
same,Activity,[22],inactive
same,Activity,[23],inactive
same,Activity,[24],0%
same,Activity,[25],inactive
same,Activity,[26],inactive
same,Activity,[27],10%
same,Activity,[28],14%
same,Activity,[29],5%
same,Activity,[30],0%
same,MIC,[31],25 µM
same,MIC,[32],25 µM
same,MIC,[33],> 25 µM
same,MIC,[34],12.5 µM
same,Activity,[35],13%
same,inhibition,[36],Active
same,inhibition,[37],Active
same,inhibition,[38],Active
same,inhibition,[39],Active
same,inhibition,[40],Active
same,inhibition,[41],Active
